Published values of several laboratories.
Each line is one published result; the experiments were not run side by side.
CDK5: Cyclin-dependent kinase 5 (CDK5, Homo sapiens, UniProt Q00535)
CDK5 with p35: Cyclin-dependent kinase 5, with p35 (CDK5, Homo sapiens, UniProt Q00535)
CDK5 with p25: Cyclin-dependent kinase 5, with p25 (CDK5, Homo sapiens, UniProt Q00535)

| SMILES | target | test | setting | measurement | result |
| --- | --- | --- | --- | --- | --- |
| NS(=O)(=O)c1cc(NC(=O)Cc2ccccc2)ccc1Oc1cccc(Cl)c1 | CDK5 | cell-free assay, competition with immobilised ligand | 1 µM | remaining binding | 61% |
| Cc1ccc(NC(=O)c2ccc(C)c(C(F)(F)F)c2)cc1C#Cc1nn(C2CCC(O)CC2)c2ncnc(N)c12 (stereo not drawn) | CDK5 with p35 | cell-free assay | 10 µM | remaining signal | 127% |
| Nc1ncnc2occ(-c3ccc(NC(=O)Nc4cc(C(F)(F)F)ccc4F)cc3)c12 | CDK5 | cell-free assay, inhibitor | 20 µM | remaining signal | 0.55% |
| Oc1ccc(-c2nc(-c3ccncc3)c(-c3ccc(F)cc3)[nH]2)cc1 | CDK5 with p35 | cell-free assay | 0.5 µM | remaining signal | 97.3% |
| CC(C)c1ccc(NC(=O)c2cccs2)c(-c2nc3ccccc3[nH]c2=O)c1 | CDK5 with p35 | enzyme activity, inhibitor | 1 µM | activity vs control | 103% |
| C[C@H](c1ccnc(Nc2nc3ccc(-c4cc(N(C)C)ncn4)cc3[nH]2)c1)N1CCN(C(=O)CC(F)(F)F)CC1 | CDK5 | cell-free assay, competition with immobilised ligand | 0.1 µM | remaining binding | 86% |
| CC[C@H](C)[C@H](NC(=O)[C@H](CCC(N)=O)NC(=O)[C@H](CC(C)C)NC(=O)[C@H](CCSC)NC(=O)[C@H](CCCCN)NC(=O)[C@H](CO)NC(=O)[C@H](CO)NC(=O)[C@H](CCSC)NC(=O)[C@H](CC(C)C)NC(=O)[C@H](CC(N)=O)NC(=O)[C@@H](NC(=O)[C@@H](NC(=O)[C@H](CO)NC(=O)[C@H](CC(C)C)NC(=O)[C@H](CS)NC(=O)[C@H](CCCNC(=N)N)NC(=O)[C@H](CC(=O)O)NC(=O)[C@H](Cc1c[nH]c2ccccc12)NC(=O)[C@H](Cc1ccccc1)NC(=O)[C@H](C)NC(=O)[C@H](CCC(=O)O)NC(=O)[C@@H](N)CCCCN)C(C)C)[C@@H](C)CC)C(=O)N[C@@H](CC(N)=O)C(=O)N[C@@H](C)C(=O)O | CDK5 with p25 | enzyme activity, inhibitor, radiometric | 100 µM, 20 min | remaining activity | 59% |
| Cc1ccc(C(=O)NCc2ccsc2)cc1C#Cc1cn(C(C)C)c2ncnc(N)c12 | CDK5 with p25 | enzyme activity, inhibitor | 1 µM | activity vs control | 95% |
| N#CCCc1ccc2c(c1)-c1[nH]c3ccc([N+](=O)[O-])cc3c1CC(=O)N2 | CDK5 with p35 | cell-free assay | 0.5 µM | remaining signal | 2.6% |
| O=C1NC(c2ccccn2)Sc2ccccc21 (stereo not drawn) | CDK5 | cell-free assay, competition with immobilised ligand | 1 µM | remaining binding | 86% |
| CCCOc1ccc(OC)c(F)c1C(=O)c1ccc(C(=O)N[C@@H]2CNC[C@H]2NC(=O)c2ccc3[nH]ncc3c2)cc1 | CDK5 with p25 | enzyme activity, inhibitor | 0.75 µM | remaining activity | 85% |
| CS(=O)(=O)c1cc(C2(NC(=O)c3cncc4c3cnn4-c3ccc(F)cc3)CC2)ccn1 | CDK5 | cell-free assay, competition with immobilised ligand | 1 µM | remaining binding | 100% |
| Nc1nc(Nc2ccc(S(N)(=O)=O)cc2)nn1C(=O)c1c(F)cccc1F | CDK5 with p35 | cell-free assay | 0.5 µM | remaining signal | 0.212% |
| Cc1cc(NC(=O)c2cccc3cc(-c4cccc5[nH]nc(N)c45)ccc23)ccc1F | CDK5 with p25 | enzyme activity, inhibitor | 0.1 µM | activity vs control | 94% |
| COc1ccc2c(c1)O[C@@H](c1ccc(OC)c(OC)c1)C[C@H]2NC(=O)C1(c2ccc3c(c2)OC(F)(F)O3)CC1 | CDK5 | cell-free assay, competition with immobilised ligand | 1 µM | remaining binding | 100% |
| O=C1Nc2ccc(Cl)cc2C1=Cc1cc(Cl)c(O)c(Cl)c1 | CDK5 with p35 | cell-free assay | 0.5 µM | remaining signal | 94.5% |
| CS(=O)(=O)N1CCCC(NC(=O)[C@H](CCC2CCCCC2)NC(=O)c2ccc(CNc3ncnc4c3nnn4-c3ccccc3)cc2)C1 (stereo partly drawn) | CDK5 | cell-free assay, competition with immobilised ligand | 0.1 µM | remaining binding | 94% |
| O=C1NC(=O)c2cc(Nc3ccc(F)cc3)c(Nc3ccc(F)cc3)cc21 | CDK5 with p35 | cell-free assay | 0.5 µM | remaining signal | 98.5% |
